In ChEMBL document CHEMBL4706495, “A novel class of small molecule inhibitors with radioprotective properties” (Eur J Med Chem, 2020):

What was measured:
[1] = test system: A549; assay: Cytotoxicity against human A549 cells assessed as maximum tolerated concentration incubated for 24 hrs by MTT assay; assay type: functional
Outline: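 A-549 cells in DMEM with 10% FBS and 1% penicillin-streptomycin, left to attach overnight. Compounds made up in PBS, serially diluted in DMEM, incubated 24 h, then viability read by MTT reduction against untreated controls on each plate. MTC taken as the highest concentration showing no significant difference from non-treated control (t-test).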

[2] = test system: MCF7; assay: Cytotoxicity against human MCF7 cells assessed as cell viability at 100 uM measured after 48 hrs by WST-1 assay relative to control; assay type: functional; details: read-out: Activity
Outline: (§1)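 Ten-line human panel (9 cancer, 1 non-cancerous). Cells were seeded at a pre-established optimal density (500–30 × 10³ per well) and settled overnight. Compounds came from 10 mM DMSO stocks and were tested at two concentrations. WST-1 readout followed the manufacturer's protocol at the end of cultivation. Viability is expressed as % of untreated control cells, mean of three independent experiments.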

[3] = test system: HT-29; assay: Cytotoxicity against human HT-29 cells assessed as cell viability at 10 uM measured after 48 hrs by WST-1 assay relative to control; assay type: functional; details: read-out: Activity; outline: as §1
[4] = Toxicity in C57Bl/6 mouse assessed as change in body weight at 100 mg/kg, ip measured after 30 days (reference value: 103 +/- 12 %); assay type: organism-based; details: in vivo, 720 h, time 30 day
[5] = Immuno-toxicity in C57Bl/6 mouse assessed as decrease in absolute number of lymphocytes at 100 mg/kg, ip measured after 7 to 12 days post-treatment by flow cytometry; assay type: organism-based; details: in vivo, time 7-12 day
[6] = Toxicity in C57Bl/6 mouse assessed as adverse effects at 100 mg/kg, ip measured after 30 days; assay type: organism-based; details: in vivo, 720 h, time 30 day
Outline: (§2)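 Safety in C57Bl/6 mice (27 ± 3 g) given a single 100 mg/kg i.p. injection without irradiation. Deaths, adverse effects and body weight followed over 30 days against an untreated control group. Weight reported as change from day 0.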

[7] = test system: MCF7; assay: Cytotoxicity against human MCF7 cells assessed as cell viability at 10 uM measured after 48 hrs by WST-1 assay relative to control; assay type: functional; details: read-out: Activity; outline: as §1
[8] = test system: HT-29; assay: Cytotoxicity against human HT-29 cells assessed as cell viability at 100 uM measured after 48 hrs by WST-1 assay relative to control; assay type: functional; details: read-out: Activity; outline: as §1
[9] = Cytotoxicity against human MRC5 cells assessed as cell viability at 100 uM measured after 48 hrs by WST-1 assay relative to control; assay type: cell-based; details: read-out: Activity; outline: as §1
[10] = Cytotoxicity against human MRC5 cells assessed as cell viability at 10 uM measured after 48 hrs by WST-1 assay relative to control; assay type: cell-based; details: read-out: Activity; outline: as §1
[11] = test system: MOLT-4; assay: Cytotoxicity against human MOLT-4 cells assessed as cell viability at 10 uM measured after 48 hrs by WST-1 assay relative to control; assay type: functional; details: read-out: Activity; outline: as §1
[12] = test system: SAOS-2; assay: Cytotoxicity against human SAOS-2 cells assessed as cell viability at 100 uM measured after 48 hrs by WST-1 assay relative to control; assay type: functional; details: read-out: Activity; outline: as §1
[13] = Toxicity in C57Bl/6 mouse assessed as average body weight at 100 mg/kg, ip measured after 30 days (reference value: 27 +/ 3.2 g); assay type: organism-based; details: in vivo, 720 h, time 30 day
[14] = test system: MOLT-4; assay: Radioprotective activity against gamma irradiation-induced apoptosis in human MOLT-4 cells assessed as viable cells at 100 uM pretreated with compound for 1 hr followed by gamma irradiation and measured after 24 hrs by annexinV/propidium iodide staining based flow cytometry (reference value: 40 %); assay type: functional; details: MOLT-4, light or radiation study, time 25 hrs, read-out: Activity
[15] = test system: Jurkat; assay: Cytotoxicity against human Jurkat cells assessed as cell viability at 100 uM measured after 48 hrs by WST-1 assay relative to control; assay type: functional; details: read-out: Activity; outline: as §1
[16] = test system: A549; assay: Cytotoxicity against human A549 cells assessed as cell viability at 100 uM measured after 48 hrs by WST-1 assay relative to control; assay type: functional; details: read-out: Activity; outline: as §1
[17] = test system: A2780; assay: Cytotoxicity against human A2780 cells assessed as cell viability at 100 uM measured after 48 hrs by WST-1 assay relative to control; assay type: functional; details: read-out: Activity; outline: as §1
[18] = test system: Mus musculus; assay: Radioprotective activity in C57Bl/6 mouse assessed as median survival time at 100 mg/kg, ip administered 5 min prior to gamma-irradation at 8.5 Gy and measured after 30 days (reference value: 12 days); assay type: functional
[19] = test system: PANC-1; assay: Cytotoxicity against human PANC-1 cells assessed as cell viability at 100 uM measured after 48 hrs by WST-1 assay relative to control; assay type: functional; details: read-out: Activity; outline: as §1
[20] = test system: A549; assay: Cytotoxicity against human A549 cells assessed as cell viability at 10 uM measured after 48 hrs by WST-1 assay relative to control; assay type: functional; details: read-out: Activity; outline: as §1
[21] = Toxicity in C57Bl/6 mouse assessed as mouth death at 100 mg/kg, ip measured after 30 days; assay type: organism-based; details: in vivo, 720 h, time 30 day; outline: as §2
[22] = test system: Mus musculus; assay: Radioprotective activity in C57Bl/6 mouse assessed as average body weight at 100 mg/kg, ip administered 5 min prior to gamma-irradation at 8.5 Gy and measured immediately (reference value: 25.4 +/- 2.6 g); assay type: functional
[23] = Toxicity in C57Bl/6 mouse assessed as average body weight at 100 mg/kg, ip and measured immediately (reference value: 26.3 +/- 2.4 g); assay type: organism-based; details: in vivo
[24] = test system: MOLT-4; assay: Cytotoxicity against human MOLT-4 cells assessed as cell viability at 100 uM measured after 48 hrs by WST-1 assay relative to control; assay type: functional; details: read-out: Activity; outline: as §1
[25] = test system: HeLa; assay: Cytotoxicity against human HeLa cells assessed as cell viability at 10 uM measured after 48 hrs by WST-1 assay relative to control; assay type: functional; details: read-out: Activity; outline: as §1
[26] = test system: PANC-1; assay: Cytotoxicity against human PANC-1 cells assessed as cell viability at 10 uM measured after 48 hrs by WST-1 assay relative to control; assay type: functional; details: read-out: Activity; outline: as §1
[27] = test system: A549; assay: Cytotoxicity against human A549 cells assessed as reduction in cell viability incubated for 24 hrs by MTT assay; assay type: functional, cell-based; details: A549, 24 h
Outline: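 A-549 cells in DMEM with 10% FBS and 1% penicillin-streptomycin were attached overnight. Compounds were prepared in PBS and serially diluted in DMEM, then incubated 24 h. Viability was read by colorimetric MTT reduction against an untreated control on each plate (100%). IC50 came from four-parameter nonlinear regression of the log concentration-response curve, mean ± SEM. MTC is the highest concentration not differing from control (t-test).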

[28] = test system: HeLa; assay: Cytotoxicity against human HeLa cells assessed as cell viability at 100 uM measured after 48 hrs by WST-1 assay relative to control; assay type: functional; details: read-out: Activity; outline: as §1
[29] = test system: Jurkat; assay: Cytotoxicity against human Jurkat cells assessed as cell viability at 10 uM measured after 48 hrs by WST-1 assay relative to control; assay type: functional; details: read-out: Activity; outline: as §1
[30] = test system: A2780; assay: Cytotoxicity against human A2780 cells assessed as cell viability at 10 uM measured after 48 hrs by WST-1 assay relative to control; assay type: functional; details: read-out: Activity; outline: as §1
[31] = test system: SAOS-2; assay: Cytotoxicity against human SAOS-2 cells assessed as cell viability at 10 uM measured after 48 hrs by WST-1 assay relative to control; assay type: functional; details: read-out: Activity; outline: as §1
[32] = test system: HT-29; assay: Cytotoxicity against human HT-29 cells assessed as growth percent at 100 uM by WST-1 assay relative to control; assay type: functional; details: HT-29, read-out: Activity, time 48 hrs
[33] = test system: MCF7; assay: Cytotoxicity against human MCF7 cells assessed as growth percent at 100 uM by WST-1 assay relative to control; assay type: functional; details: MCF7, read-out: Activity, time 48 hrs
[34] = test system: Mus musculus; assay: Radioprotective activity in C57Bl/6 mouse assessed as body weight gain at 100 mg/kg, ip administered 5 min prior to gamma-irradation at 8.5 Gy measured after 30 days relative to control; assay type: functional
[35] = test system: Mus musculus; assay: Radioprotective activity in C57Bl/6 mouse assessed as average body weight at 100 mg/kg, ip administered 5 min prior to gamma-irradation at 8.5 Gy and measured after 30 days; assay type: functional
[36] = Immuno-toxicity in C57Bl/6 mouse assessed as decrease in absolute number of lymphocytes at 100 mg/kg, ip measured after 12 days post-treatment by flow cytometry; assay type: organism-based; details: in vivo, 288 h, time 12 day

SMILES | MTD [1] | viability at 100 µM [2] | viability at 10 µM [3] | viability at 10 µM [7] | viability at 100 µM [8] | viability at 48 h, 100 µM [9] | viability at 48 h, 10 µM [10] | viability at 10 µM [11] | viability at 100 µM [12] | viability at 100 µM [14] | viability at 100 µM [15] | viability at 100 µM [16] | viability at 100 µM [17] | viability at 100 µM [19] | viability at 10 µM [20] | viability at 100 µM [24] | viability at 10 µM [25] | viability at 10 µM [26] | IC50 [27] | viability at 100 µM [28] | also measured
Cc1ccccc1OCC(O)CN1CCN(CCO)CC1 (centres undefined) | 0.39 mM | 95% | 98% | 103% | 151% | 104% | 97% | 104% | 84% | 62% | 92% | 114% | 79% | 116% | 95% | 86% | 102% | 102% | 3400 µM | 96% | Activity [4]: 104%; Activity [5]: Toxic; Activity [6]: Non-Toxic; Activity [13]: 27.2 g; MST [18]: 7 days; Activity [21]: Non-Toxic; Activity [22]: 27.3 g; Activity [23]: 26.2 g; viability at 10 µM [29]: 106%; viability at 10 µM [30]: 101%; viability at 10 µM [31]: 103%
OCCN1CCN(CC(O)COc2cccc3ccccc23)CC1 (centres undefined) | 0.07 mM | 64% | 93% | 103% | 53% | 78% | 102% | 98% | 97% | 59% | 76% | 107% | 77% | 101% | 98% | 83% | 99% | 102% | 420 µM | 129% | growth at 100 µM [32]: 53%; viability at 10 µM [29]: 96%; viability at 10 µM [30]: 97%; viability at 10 µM [31]: 97%; growth at 100 µM [33]: 64%
C=CCc1ccc(OCC(O)CN2CCN(CCO)CC2)c(OC)c1 (centres undefined) | 0.2 mM | 89% | 109% | 99% | 102% | 103% | 94% | 104% | 75% | 52% | 83% | 105% | 85% | 116% | 91% | 65% | 100% | 101% | 1120 µM | 99% | Activity [4]: 105%; Activity [6]: Non-Toxic; Activity [34]: 103%; Activity [13]: 27 g; MST [18]: 12 days; Activity [35]: 27.3 g; Activity [21]: Non-Toxic; Activity [22]: 25.1 g; Activity [23]: 25.7 g; viability at 10 µM [29]: 110%; viability at 10 µM [30]: 97%; viability at 10 µM [31]: 112%; Activity [36]: Toxic
